Results taken from ChEMBL document CHEMBL1955813, “Synthesis of new troglitazone derivatives: anti-proliferative activity in breast cancer cell lines and preliminary toxicological study” (Eur J Med Chem, 2012).

How the values were obtained:
[1] = Cytotoxicity against human hepatocytes assessed as cell viability at 100 uM after 90 mins by MTT assay relative to control; type: cell-based, Hepatocyte; conditions: read-out: Activity
Summary of the method: (§1)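 Cryopreserved primary human hepatocytes, 0.1 × 10⁶ cells/well in DMEM with gentamycin, insulin, 10 µM dexamethasone, 37 °C, 5% CO₂. Equilibrated 30 min with stirring at 900 rpm, then compound or DMSO (0.4%) added, 0.5–100 µM (7 levels), triplicate. After 90 min, MTT added for 30 min at 37 °C; formazan dissolved in DMSO, A595; viability as % of DMSO control.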

[2] = tested on: MCF7; test: Antiproliferative activity hormone-dependent human MCF7 cells after 24 hrs by luminescent cell viability assay; type: functional, cell-based; conditions: MCF7, 24 h
Summary of the method: (§2)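 Seeded at 8.10⁴ cells/well; after 24 h attachment, medium switched to 1% FCS with 2 mM L-glutamine and compounds added. MCF-7 grown in phenol red DMEM, MDA-MB-231 in L-15 (both 10% FCS, 37 °C). Exposure 24 h; controls 0.1% DMSO. Cells washed, trypsinized, quantified by CellTiter-Glo luminescence. Triplicate; IC50 = concentration halving viable cell number.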

[3] = tested on: MDA-MB-231; test: Antiproliferative activity hormone-independent human MDA-MB-231 cells after 24 hrs by luminescent cell viability assay; type: functional, cell-based; conditions: MDA-MB-231, 24 h; summary of the method: as §2
[4] = Ratio of drug level in liver to plasma in rat; type: ADME, tissue-based; conditions: liver and plasma
[5] = Cmax in human at 600 mg/day; type: ADME, organism-based; parameters: dose 600 mg/day; conditions: plasma
[6] = tested on: Hepatocyte; test: Cytotoxicity against human hepatocytes assessed as cell viability up to 50 uM after 90 mins by MTT assay; type: cell-based; conditions: 1.5 h; summary of the method: as §1

Row | IC50 [2] [µM] | IC50 [3] [µM] | Kp [4] | Cmax [5] [µM] | Compound | viability at 1.5 h, 100 µM [1] [%] | Activity [6]
1 | > 50 | > 25 |  |  | Cc1c(C)c2c(c(C)c1OC(=O)CCC(=O)O)CCC(C)(COc1ccc(/C=C3\SC(=O)NC3=O)cc1)O2 (racemic) | 54 | 
2 | 11.2 | 3.8 |  |  | Cc1c(C)c2c(c(C)c1OC(=O)OC(C)(C)C)CCC(C)(COc1ccc(CC3SC(=O)NC3=O)cc1)O2 (racemic) | 47 | 
3 | 3.2 | 5 |  |  | Cc1c(C)c2c(c(C)c1OC(=O)CCCCCCCN)CCC(C)(COc1ccc(/C=C3\SC(=O)NC3=O)cc1)O2 (racemic) | 57 | 
4 | 35.4 | 15.7 | 10 | 6.3 | Cc1c(C)c2c(c(C)c1O)CCC(C)(COc1ccc(CC3SC(=O)NC3=O)cc1)O2 (stereo not drawn) [TROGLITAZONE] | 52 | Non-toxic
5 | > 50 | > 25 |  |  | Cc1c(C)c2c(c(C)c1OC(=O)CCC(=O)O)CCC(C)(COc1ccc(CC3SC(=O)NC3=O)cc1)O2 (racemic) | 76 | 
6 | 20 | 12.3 |  |  | Cc1cc(C)c2c(c1C)OC(C)(COc1ccc(CC3SC(=O)NC3=O)cc1)CC2 (racemic) | 66 | 
7 | > 50 | > 25 |  |  | CC(=O)NCCNC(=O)CCC(=O)Oc1c(C)c(C)c2c(c1C)CCC(C)(COc1ccc(/C=C3\SC(=O)NC3=O)cc1)O2 (racemic) | 75 | 
8 | 12.5 | 10.8 |  |  | Cc1cc(C)c2c(c1C)OC(C)(COc1ccc(/C=C3\SC(=O)NC3=O)cc1)CC2 (racemic) | 84 | Non-toxic
9 | 13 | 3.2 |  |  | Cc1c(C)c2c(c(C)c1OC(=O)CCCCCCCNC(=O)OC(C)(C)C)CCC(C)(COc1ccc(/C=C3\SC(=O)NC3=O)cc1)O2 (racemic) | 79 | Non-toxic
10 | 15.9 | 6.5 |  |  | Cc1c(C)c2c(c(C)c1OC(=O)CCCC[C@@H]1SC[C@@H]3NC(=O)N[C@@H]31)CCC(C)(COc1ccc(CC3SC(=O)NC3=O)cc1)O2 (mixture of isomers) | 50 | 
11 | 26 | 3.7 |  |  | Cc1c(C)c2c(c(C)c1OC(=O)CCCCCCCNC(=O)CCCC[C@@H]1SC[C@@H]3NC(=O)N[C@@H]31)CCC(C)(COc1ccc(/C=C3\SC(=O)NC3=O)cc1)O2 (stereo partly drawn) | 61 | 
12 | 29.7 | 16.6 |  |  | Cc1c(C)c2c(c(C)c1O)CCC(C)(COc1ccc(/C=C3\SC(=O)NC3=O)cc1)O2 (racemic) | 63 | Non-toxic
13 | 7.7 | 3.3 |  |  | Cc1c(C)c2c(c(C)c1OC(=O)OC(C)(C)C)CCC(C)(COc1ccc(/C=C3\SC(=O)NC3=O)cc1)O2 (racemic) | 75 | 
14 | 11.2 | 3.5 |  |  | Cc1c(C)c2c(c(C)c1OC(=O)CCCC[C@@H]1SC[C@@H]3NC(=O)N[C@@H]31)CCC(C)(COc1ccc(/C=C3\SC(=O)NC3=O)cc1)O2 (mixture of isomers) | 66 | 
